Measurements published in ChEMBL document CHEMBL1154403, “Serotypes, Clones, and Mechanisms of Resistance of Erythromycin-Resistant Streptococcus pneumoniae Isolates Collected in Spain” (2007).
Converted amounts (≈) assume the structure as drawn.

What was measured:
Type in all cases: functional
Streptococcus pneumoniae [1] = experiment: Antibacterial activity against erythromycin-resistant Streptococcus pneumoniae assessed as percent sensitive isolates by CLSI breakpoint method
Streptococcus pneumoniae [2] = experiment: Antibacterial activity against erythromycin-resistant Streptococcus pneumoniae assessed as percent resistant isolates by microdilution method
Outline: (§1)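 Broth microdilution MICs per CLSI on all 125 erythromycin-resistant pneumococcal isolates, using Mueller-Hinton broth with 2 to 5% lysed horse blood in prepared panels. Example ranges: erythromycin 0.25 to 32 μg/ml, clindamycin 0.25 to 0.5 μg/ml, penicillin 0.03 to 8 μg/ml, telithromycin 0.015 to 32 μg/ml (separate panel). Quality control strain: S. pneumoniae ATCC 49619.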

Streptococcus pneumoniae [3] = experiment: Antibacterial activity against erythromycin-resistant Streptococcus pneumoniae assessed as percent resistant isolates by CLSI breakpoint method
Streptococcus pneumoniae [4] = experiment: Antibacterial activity against erythromycin-resistant Streptococcus pneumoniae by microdilution method; outline: as §1
Streptococcus pneumoniae [5] = experiment: Antibacterial activity against inducible macrolide-lincosamide-streptogramin B-resistant Streptococcus pneumoniae isolates by double-disk diffusion method
Outline: (§2)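 Macrolide resistance phenotype assigned by double-disk diffusion with erythromycin (15 μg) and clindamycin (2 μg) disks placed 12 mm apart, edge to edge. After incubation, a flattened clindamycin zone next to the erythromycin disk (D zone) marked inducible resistance. A conserved clindamycin zone marked the M phenotype.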

Streptococcus pneumoniae [6] = experiment: Antibacterial activity against constitutive macrolide-lincosamide-streptogramin B-resistant Streptococcus pneumoniae isolates by double-disk diffusion method; outline: as §2
Streptococcus pneumoniae [7] = experiment: Antibacterial activity against macrolide-resistant Streptococcus pneumoniae isolates by double-disk diffusion method; outline: as §2
Streptococcus pneumoniae [8] = experiment: Antibacterial activity Streptococcus pneumoniae expressing erm(B) and/or mef genes at 0.25 ug/ml by broth microdilution method
Outline: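 Clinical erythromycin-resistant pneumococcal isolates identified by bile solubility and optochin susceptibility. MICs were determined by CLSI broth microdilution in Mueller-Hinton broth with 2 to 5% lysed horse blood, using commercial prepared panels; telithromycin was tested on a separate panel across 0.015 to 32 μg/ml. S. pneumoniae ATCC 49619 served as quality control.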

Streptococcus pneumoniae [9] = experiment: Antibacterial activity against inducible macrolide-lincosamide-streptogramin B-resistant Streptococcus pneumoniae expressing erm(B) and tet(M) genes assessed as percent resistant isolates by broth microdilution method; outline: as §1

In the case of `CC[C@H]1OC(=O)[C@H](C)[C@@H](O[C@H]2C[C@@](C)(OC)[C@@H](O)[C@H](C)O2)[C@H](C)[C@@H](O[C@@H]2O[C@H](C)C[C@H](N(C)C)[C@H]2O)[C@](C)(O)C[C@@H](C)CN(C)[C@H](C)[C@@H](O)[C@]1(C)O` [AZITHROMYCIN], the Activity (Streptococcus pneumoniae [1]) was “<=0.5 ug ml-1”, the Activity (Streptococcus pneumoniae [2]) was 100% and the “CLSI resistance breakpoint (MIC)” value (Streptococcus pneumoniae [3]) was “>=2 ug ml-1”. For the same compound, the MIC (Streptococcus pneumoniae [4]) was over 4 µg/mL, the MIC50 (Streptococcus pneumoniae [4]) was over 4 µg/mL and the MIC90 (Streptococcus pneumoniae [4]) was over 4 µg/mL.
With `CO/N=C(\C(=O)N[C@@H]1C(=O)N2C(C(=O)O)=C(COC(C)=O)CS[C@H]12)c1csc(N)n1` [CEFOTAXIME] the Activity (Streptococcus pneumoniae [1]) was “<=1 ug ml-1”, the Activity (Streptococcus pneumoniae [2]) was 0.8% and the “CLSI resistance breakpoint (MIC)” value (Streptococcus pneumoniae [3]) was “>=4 ug ml-1”. The MIC (Streptococcus pneumoniae [4]) was at most 0.06 µg/mL, the MIC50 (Streptococcus pneumoniae [4]) was 0.25 µg/mL (≈ 0.549 µM) and the MIC90 (Streptococcus pneumoniae [4]) was 0.5 µg/mL (≈ 1.1 µM).
`O=C(N[C@H](CO)[C@H](O)c1ccc([N+](=O)[O-])cc1)C(Cl)Cl` [CHLORAMPHENICOL] was tested, and the Activity (Streptococcus pneumoniae [1]) was “<=4 ug ml-1”, the Activity (Streptococcus pneumoniae [2]) was 34.4% and the “CLSI resistance breakpoint (MIC)” value (Streptococcus pneumoniae [3]) was “>=8 ug ml-1”. It also gave an MIC (Streptococcus pneumoniae [4]) of over 8 µg/mL, an MIC50 (Streptococcus pneumoniae [4]) of 2 µg/mL (≈ 6.19 µM) and an MIC90 (Streptococcus pneumoniae [4]) of over 8 µg/mL.
With `CCC[C@@H]1C[C@@H](C(=O)N[C@@H]([C@H]2O[C@H](SC)[C@H](O)[C@@H](O)[C@H]2O)[C@H](C)Cl)N(C)C1` [CLINDAMYCIN] the Activity (Streptococcus pneumoniae [1]) was “<=0.25 ug ml-1”, the Activity (Streptococcus pneumoniae [2]) was 87.2% and the MIC (Streptococcus pneumoniae [5]) was over 0.5 µg/mL. The MIC (Streptococcus pneumoniae [6]) was over 0.5 µg/mL, the MIC (Streptococcus pneumoniae [7]) was at most 0.25 µg/mL and the “CLSI resistance breakpoint (MIC)” value (Streptococcus pneumoniae [3]) was “>=1 ug ml-1”. For the same compound, the MIC (Streptococcus pneumoniae [4]) was over 0.5 µg/mL, the MIC50 (Streptococcus pneumoniae [4]) was over 0.5 µg/mL and the MIC90 (Streptococcus pneumoniae [4]) was over 0.5 µg/mL.
In the case of `CC[C@H]1OC(=O)[C@H](C)[C@@H](O[C@H]2C[C@@](C)(OC)[C@@H](O)[C@H](C)O2)[C@H](C)[C@@H](O[C@@H]2O[C@H](C)C[C@H](N(C)C)[C@H]2O)[C@](C)(O)C[C@@H](C)C(=O)[C@H](C)[C@@H](O)[C@]1(C)O` [ERYTHROMYCIN], the Activity (Streptococcus pneumoniae [1]) was “<=0.25 ug ml-1”, the Activity (Streptococcus pneumoniae [2]) was 100% and the MIC (Streptococcus pneumoniae [5]) was at least 4 µg/mL. The MIC (Streptococcus pneumoniae [6]) was over 32 µg/mL, the MIC (Streptococcus pneumoniae [7]) was 2 µg/mL (≈ 2.73 µM) and the “CLSI resistance breakpoint (MIC)” value (Streptococcus pneumoniae [3]) was “>=1 ug ml-1”. For the same compound, the MIC50 (Streptococcus pneumoniae [4]) was over 32 µg/mL and the MIC90 (Streptococcus pneumoniae [4]) was over 32 µg/mL.
In the case of `CO[C@@H]1[C@@H](O[C@@H]2O[C@H](C)[C@@H](O[C@H]3C[C@@](C)(O)[C@@H](OC(=O)CC(C)C)[C@H](C)O3)[C@H](N(C)C)[C@H]2O)[C@@H](CC=O)C[C@@H](C)[C@@H](O)/C=C/C=C/C[C@@H](C)OC(=O)C[C@H]1OC(C)=O` [JOSAMYCIN], the Activity (Streptococcus pneumoniae [1]) was “<=1 ug ml-1”, the Activity (Streptococcus pneumoniae [2]) was 87.2% and the MIC (Streptococcus pneumoniae [5]) was over 2 µg/mL. The MIC (Streptococcus pneumoniae [6]) was over 2 µg/mL, the MIC (Streptococcus pneumoniae [7]) was at most 0.5 µg/mL and the “CLSI resistance breakpoint (MIC)” value (Streptococcus pneumoniae [3]) was “>=4 ug ml-1”. The MIC (Streptococcus pneumoniae [4]) was over 2 µg/mL, the MIC50 (Streptococcus pneumoniae [4]) was over 2 µg/mL and the MIC90 (Streptococcus pneumoniae [4]) was over 2 µg/mL.
`C[C@H]1COc2c(N3CCN(C)CC3)c(F)cc3c(=O)c(C(=O)O)cn1c23.C[C@H]1COc2c(N3CCN(C)CC3)c(F)cc3c(=O)c(C(=O)O)cn1c23.O` [LEVOFLOXACIN] was tested, and the Activity (Streptococcus pneumoniae [1]) was “<=2 ug ml-1”, the Activity (Streptococcus pneumoniae [2]) was 4% and the “CLSI resistance breakpoint (MIC)” value (Streptococcus pneumoniae [3]) was “>=8 ug ml-1”. It also gave an MIC (Streptococcus pneumoniae [4]) of over 4 µg/mL, an MIC50 (Streptococcus pneumoniae [4]) of 1 µg/mL and an MIC90 (Streptococcus pneumoniae [4]) of 1 µg/mL.
Compound `COc1c(N2C[C@@H]3CCCN[C@@H]3C2)c(F)cc2c(=O)c(C(=O)O)cn(C3CC3)c12` [MOXIFLOXACIN] has an Activity (Streptococcus pneumoniae [2]) of 2.4%, an MIC (Streptococcus pneumoniae [4]) of over 1 µg/mL and an MIC50 (Streptococcus pneumoniae [4]) of at most 0.25 µg/mL. It also gave an MIC90 (Streptococcus pneumoniae [4]) of at most 0.25 µg/mL.
`CC[C@H]1OC(=O)[C@H](C)C(=O)[C@H](C)[C@@H](O[C@@H]2O[C@H](C)C[C@H](N(C)C)[C@H]2O)[C@](C)(OC)C[C@@H](C)C(=O)[C@H](C)[C@H]2N(CCCCn3cnc(-c4cccnc4)c3)C(=O)O[C@]12C` [TELITHROMYCIN] was tested, and the Activity (Streptococcus pneumoniae [1]) was “<=1 ug ml-1”, the Activity (Streptococcus pneumoniae [2]) was 0% and the Activity (Streptococcus pneumoniae [8]) was 90%. For the same compound, the “CLSI resistance breakpoint (MIC)” value (Streptococcus pneumoniae [3]) was “>=4 ug ml-1”, the MIC (Streptococcus pneumoniae [4]) was 0.03 µg/mL (≈ 0.0369 µM) and the MIC50 (Streptococcus pneumoniae [4]) was 0.03 µg/mL (≈ 0.0369 µM). The MIC90 (Streptococcus pneumoniae [4]) was 0.25 µg/mL (≈ 0.308 µM).
In the case of `CN(C)[C@@H]1C(O)=C(C(N)=O)C(=O)[C@@]2(O)C(O)=C3C(=O)c4c(O)cccc4[C@@](C)(O)[C@H]3C[C@@H]12` [TETRACYCLINE], the Activity (Streptococcus pneumoniae [1]) was “<=2 ug ml-1”, the Activity (Streptococcus pneumoniae [2]) was 77.6% and the Activity (Streptococcus pneumoniae [9]) was 90%. For the same compound, the “CLSI resistance breakpoint (MIC)” value (Streptococcus pneumoniae [3]) was “>=8 ug ml-1”, the MIC (Streptococcus pneumoniae [4]) was over 4 µg/mL and the MIC50 (Streptococcus pneumoniae [4]) was over 4 µg/mL. The MIC90 (Streptococcus pneumoniae [4]) was over 4 µg/mL.
In the case of `CN[C@H](CC(C)C)C(=O)N[C@H]1C(=O)N[C@@H](CC(N)=O)C(=O)N[C@H]2C(=O)N[C@H]3C(=O)N[C@H](C(=O)N[C@H](C(=O)O)c4cc(O)cc(O)c4-c4cc3ccc4O)[C@H](O)c3ccc(c(Cl)c3)Oc3cc2cc(c3O[C@@H]2O[C@H](CO)[C@@H](O)[C@H](O)[C@H]2O[C@H]2C[C@](C)(N)[C@H](O)[C@H](C)O2)Oc2ccc(cc2Cl)[C@H]1O` [VANCOMYCIN], the Activity (Streptococcus pneumoniae [1]) was “<=1 ug ml-1”, the Activity (Streptococcus pneumoniae [2]) was 0% and the MIC (Streptococcus pneumoniae [4]) was 1 µg/mL (≈ 0.69 µM). For the same compound, the MIC50 (Streptococcus pneumoniae [4]) was at most 0.25 µg/mL and the MIC90 (Streptococcus pneumoniae [4]) was 1 µg/mL (≈ 0.69 µM).
